MIN6 prolif – inducers of MIN6 beta-cell proliferation, primary screen, ATP luminescence, uHTS; MIN6 cells proliferation, ATPlite luminescence, 48 h; cells starved in 0.2% serum; 100% = growth in 10% serum; proliferation, % at 10 µM; 330,000 tested, 0.29% active;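 active = compounds whose signal lies at least 3.5 SD above the mean of all wells on their plate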
NOD2-RIPK2 inh – NOD2-RIPK2 binding disruptors in cells, primary screen, fluorescence, CHO cells, BLA complementation; CCF4 ratio; inhibition, % at 4.98 µM; 360,000 tested, 0.38% active; AID 624267, 2012; in the data active = inhibition above about 21%
TLR4-MyD88 BLA – inhibitors of TLR4-MyD88 association in cells, primary screen, cell-based, HeLa CL3-4, BLA complementation, FRET ratio. Toll-like receptor 4 (Homo sapiens) + Myeloid differentiation primary response protein …. HeLa CL3-4 TLR4/MyD88 BLA complementation. inhibition, % at 8.4 µM. 200,000 tested, 0.18% active; in the data active = inhibition above about 25%
Target sequence (O00206 whole entry, looked up): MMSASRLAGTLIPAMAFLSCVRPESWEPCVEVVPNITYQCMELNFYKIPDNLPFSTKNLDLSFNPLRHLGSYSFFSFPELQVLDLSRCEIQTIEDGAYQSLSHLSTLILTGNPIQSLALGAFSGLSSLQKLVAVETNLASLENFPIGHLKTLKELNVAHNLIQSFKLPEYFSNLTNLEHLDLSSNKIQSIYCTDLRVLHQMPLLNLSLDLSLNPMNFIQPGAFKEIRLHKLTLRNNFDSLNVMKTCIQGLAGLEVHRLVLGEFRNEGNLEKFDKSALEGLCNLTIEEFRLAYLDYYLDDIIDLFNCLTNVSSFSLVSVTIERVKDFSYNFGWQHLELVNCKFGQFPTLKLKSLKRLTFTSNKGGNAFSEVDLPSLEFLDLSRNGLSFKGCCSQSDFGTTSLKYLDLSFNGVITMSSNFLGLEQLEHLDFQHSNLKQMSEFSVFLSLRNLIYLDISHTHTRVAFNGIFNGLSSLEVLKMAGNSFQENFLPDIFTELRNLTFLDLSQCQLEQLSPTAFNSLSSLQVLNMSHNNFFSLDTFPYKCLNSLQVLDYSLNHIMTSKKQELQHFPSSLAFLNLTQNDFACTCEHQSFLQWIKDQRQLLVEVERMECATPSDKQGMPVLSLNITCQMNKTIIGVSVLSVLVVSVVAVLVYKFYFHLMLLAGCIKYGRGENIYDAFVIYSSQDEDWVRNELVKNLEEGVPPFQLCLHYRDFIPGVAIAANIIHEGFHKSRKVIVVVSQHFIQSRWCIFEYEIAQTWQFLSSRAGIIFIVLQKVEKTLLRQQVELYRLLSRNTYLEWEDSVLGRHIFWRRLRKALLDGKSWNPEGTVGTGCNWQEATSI
Target sequence (Q99836 whole entry, looked up): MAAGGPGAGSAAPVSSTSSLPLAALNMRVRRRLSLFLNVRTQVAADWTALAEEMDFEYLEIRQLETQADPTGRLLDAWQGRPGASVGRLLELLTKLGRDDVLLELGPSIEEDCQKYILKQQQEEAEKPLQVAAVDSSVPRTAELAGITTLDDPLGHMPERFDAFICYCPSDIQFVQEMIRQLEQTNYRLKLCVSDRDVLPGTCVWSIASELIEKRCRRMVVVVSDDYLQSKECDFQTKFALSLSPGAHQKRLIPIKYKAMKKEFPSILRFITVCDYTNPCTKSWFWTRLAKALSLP
MC4R antag cAMP – MC4R antagonists of cAMP signaling, primary screen, cell-based, TR-FRET, antagonist arm of biased-ligand search. MC4R-expressing cells, MTII-stimulated cAMP, LANCE TR-FRET. inhibition, % at 6.5 µM. 360,000 tested, 0.48% active;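 active = inhibition above its plate's cutoff, the mean of tested wells on that plate plus 3 SD, cut at about 29% in these data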
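System – human MC4R-expressing U2OS cells · Also added – Melanotan II · Dosing – one concentration, 6.5 µM nominal · Timing – 30-min compound, 1-h challenge, 1-h detection, room temperature · Measured by – Eu-cAMP/anti-cAMP TR-FRET, emission 671 nm · Replicates – singlicate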
MC4R ag barr – MC4R agonists recruiting beta-arrestin, primary screen, cell-based, luminescence, agonist arm of biased-ligand search. 360,000 tested, 0.98% active. Melanocortin receptor 4 (Homo sapiens), P32245. AID 540308, 2011. activation, % at 8.9 µM. U2OS MC4R beta-arrestin complementation; percent of melanotan II response, DMSO zero;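 active = activation above a per-plate cutoff, the mean activation of sample wells on that plate plus 3 SD, cut at about 8% in these data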
TLR9-MyD88 block – inhibitors of TLR9-MyD88 association in cells, primary screen, cell-based, CHO, BLA complementation, fluorescence | CCF4 FRET ratio | inhibition, % at 4.98 µM | 340,000 tested, 0.21% active;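 active = inhibition above the mean over all tested compounds plus 3 SD, cut at about 21% in these data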
Hits are given with their value; 0 = inactive; - = no result shown. Compounds with a hit are over-represented: about 2.1% of the library has one in this group of screens.

SMILES | MIN6 prolif | NOD2-RIPK2 inh | TLR4-MyD88 BLA | MC4R antag cAMP | MC4R ag barr | TLR9-MyD88 block
COc1ccc(CN2CCCC(C(=O)c3cccc(Cl)c3)C2)cc1 (stereo not given) | 0 | 0 | - | 0 | 9.0 | 0
C=C1C(=O)OC2CCN3CC=C(COC(=O)C(C)(O)C4(CO4)C1C)C23 (stereo not given) | - | 0 | - | 0 | 0 | -
CC(=O)OC1CC2(O)C3CCC4CC(O)CCC4(C)C3CCC2(C)C1C1=CC(=O)OC1 (stereo not given) | - | 0 | - | 0 | 17.4 | 0
CSc1ncc(CN2CCCC(C(=O)c3cccc(Cl)c3)C2)cn1 (stereo not given) | 0 | 0 | 0 | 0 | 0 | 0
CC1OC(OC2C(O)CC(OC3C(O)CC(OC4CCC5(C)C(CCC6C5CCC5(C)C(C7=CC(=O)OC7)C(O)CC65O)C4)OC3C)OC2C)CC(O)C1O (stereo not given) | - | 0 | - | 0 | 26.6 | 0
Cc1ccc(OC(=O)N(C)C[C@@H]2OCc3cnnn3CCCC(=O)N([C@@H](C)CO)C[C@@H]2C)cc1 | - | 0 | - | 0 | 0 | 0
COc1ccc(-n2nnnc2C(c2cccs2)N2CCC(n3c(=O)[nH]c4ccccc43)CC2)cc1 (stereo not given) | - | 0 | - | - | - | -
CC(=O)OC1CC(OC2C(O)CC(OC3C(O)CC(OC4CCC5(C)C(CCC6C5CCC5(C)C(C7=CC(=O)OC7)C(O)CC65O)C4)OC3C)OC2C)OC(C)C1OC1OC(CO)C(O)C(O)C1O (stereo not given) | - | 0 | - | 0 | 15.3 | 0
Cc1ccc(-c2nc3ccccc3c(=O)n2-c2nccs2)cc1 | 0 | 0 | 0 | 0 | 9.2 | 0
CC1OC(OC2C=C3CCC4C(CCC5(C)C(c6ccc(=O)oc6)CCC45O)C3(C)CC2)C(O)C(OC2OC(CO)C(O)C(O)C2O)C1O (stereo not given) | - | 0 | - | 0 | 36.6 | 0
Fc1cccc(-c2ccc3c(c2)CN(C(=S)NCCc2ccccc2)Cc2cnnn2-3)c1 | - | 0 | - | - | - | -
O=c1[nH]c2ccccc2n1C1CCN(Cc2ccc(-c3[nH]c4cc5ncnc5cc4nc3-c3ccccc3)cc2)CC1 | - | 0 | - | - | - | -
CC(=O)O[C@@H]1CC[C@]2(C)C3CC[C@@]4(C)C(C[C@@H](O)[C@@H]4O)C3[C@@H](OC(C)=O)C[C@H]2C1 (stereo not given in full) | 0 | 0 | - | 0 | 0 | 0
COC(=O)[C@]12OC[C@]34C([C@@H](O)[C@@H]1O)[C@]1(C)CC(=O)C(O)=C(C)[C@@H]1C[C@H]3OC(=O)[C@H](O)[C@@H]24 (stereo not given in full) | 0 | 26.4 | - | 0 | 0 | 0
C[C@H]1O[C@@H](O[C@H]2[C@@H](O)C[C@H](O[C@H]3[C@@H](O)C[C@H](O[C@H]4CC[C@@]5(C)[C@H](CC[C@@H]6[C@@H]5CC[C@]5(C)[C@@H](C7=CC(=O)OC7)CC[C@]65O)C4)O[C@@H]3C)O[C@@H]2C)C[C@H](O)[C@@H]1O | - | - | 0 | - | - | -
Cc1nc2ccccc2c(=O)n1-c1nccs1 | - | 0 | - | - | - | -
COC(=O)C[C@]1(C(=O)OC)CN(C#N)N(c2ccc(Cl)cc2)C12c1ccccc1-c1ccccc12 | 0 | 55.0 | 0 | 0 | 0 | 0
C[C@@H]1O[C@@H](O[C@H]2C[C@@H](O)[C@]3(CO)[C@H]4[C@H](O)C[C@]5(C)[C@@H](C6=CC(=O)OC6)CC[C@]5(O)[C@@H]4CC[C@]3(O)C2)[C@H](O)[C@H](O)[C@H]1O | 0 | 0 | 0 | 0 | 34.7 | 0
CCOC(=O)[C@]12Cc3cc(Cl)ccc3[C@H]1N(CC(=O)OC)C(=O)c1ccccc12 | - | 0 | - | - | - | -
CCc1nn2c(=O)c(F)c(N3CCNCC3)nc2s1 | - | 0 | - | 0 | 0 | -
